Assay [1] has as its target 5-hydroxytryptamine receptor 2B (Rattus norvegicus, UniProt P30994). As to the kind of experiment: Antagonistic affinity measured as pA2 value on 5-hydroxytryptamine 2B receptor of the rat stomach fundus. The assay is classed as functional, tissue-based. The conditions noted are these: read-out: pA2 (converted).
Assay [2] has as its target T1, 5-hydroxytryptamine receptor 2C (Homo sapiens, UniProt P28335).
T1 sequence (P28335 whole entry): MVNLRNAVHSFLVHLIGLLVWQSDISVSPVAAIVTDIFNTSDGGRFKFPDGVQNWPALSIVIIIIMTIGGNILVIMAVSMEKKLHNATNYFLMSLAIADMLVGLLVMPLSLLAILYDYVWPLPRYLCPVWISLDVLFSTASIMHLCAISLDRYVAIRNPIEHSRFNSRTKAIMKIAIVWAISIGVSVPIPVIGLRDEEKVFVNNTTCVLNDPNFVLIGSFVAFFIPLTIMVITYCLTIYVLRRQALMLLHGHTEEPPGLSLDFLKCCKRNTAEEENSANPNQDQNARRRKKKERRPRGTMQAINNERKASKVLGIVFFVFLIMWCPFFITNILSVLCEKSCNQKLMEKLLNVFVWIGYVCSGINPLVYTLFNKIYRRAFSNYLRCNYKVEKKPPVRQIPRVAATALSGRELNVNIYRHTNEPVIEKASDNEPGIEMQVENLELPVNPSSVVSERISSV
As to the kind of experiment: (§1) Selectivity as the ratio of Ki value towards 5-hydroxytryptamine 2C receptor to that of pA2 value towards 5-hydroxytryptamine 2B receptor. The assay is classed as functional.

In assay [3] the target is 5-HT2C receptor (Homo sapiens). As to the kind of experiment: Antagonistic binding affinity measured against 5-hydroxytryptamine 2C receptor (human clone expressed in 293 cells) using [3H]mesulergine as radioligand.
The target in assay [4] is 5-hydroxytryptamine receptor 1E (Homo sapiens, UniProt P28566). Put plainly: The binding affinity (pKi) measured against 5-hydroxytryptamine 1E receptor (cloned human receptors in CHO cells) using […] as radioligand. The assay is classed as cell-based. In a few lines: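 Radioligand binding at cloned human 5-HT1E receptors expressed in CHO cells, labelled with [3H]-5-HT.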
Chain of 5-hydroxytryptamine receptor 1E (P28566 whole entry): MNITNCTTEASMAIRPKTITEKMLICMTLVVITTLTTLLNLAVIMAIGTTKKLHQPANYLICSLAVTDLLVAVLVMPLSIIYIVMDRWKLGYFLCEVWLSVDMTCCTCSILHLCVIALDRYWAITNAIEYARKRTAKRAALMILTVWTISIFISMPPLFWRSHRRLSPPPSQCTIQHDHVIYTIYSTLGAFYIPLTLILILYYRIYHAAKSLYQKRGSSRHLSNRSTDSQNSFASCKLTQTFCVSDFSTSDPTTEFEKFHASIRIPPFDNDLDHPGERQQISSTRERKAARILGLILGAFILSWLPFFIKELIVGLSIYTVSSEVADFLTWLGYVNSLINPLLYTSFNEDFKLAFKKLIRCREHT

Assay [5] addresses T2, Adrenergic receptor alpha-1 (Rattus norvegicus, UniProt P15823+P23944+P43140).
T2 sequence (P15823 whole entry): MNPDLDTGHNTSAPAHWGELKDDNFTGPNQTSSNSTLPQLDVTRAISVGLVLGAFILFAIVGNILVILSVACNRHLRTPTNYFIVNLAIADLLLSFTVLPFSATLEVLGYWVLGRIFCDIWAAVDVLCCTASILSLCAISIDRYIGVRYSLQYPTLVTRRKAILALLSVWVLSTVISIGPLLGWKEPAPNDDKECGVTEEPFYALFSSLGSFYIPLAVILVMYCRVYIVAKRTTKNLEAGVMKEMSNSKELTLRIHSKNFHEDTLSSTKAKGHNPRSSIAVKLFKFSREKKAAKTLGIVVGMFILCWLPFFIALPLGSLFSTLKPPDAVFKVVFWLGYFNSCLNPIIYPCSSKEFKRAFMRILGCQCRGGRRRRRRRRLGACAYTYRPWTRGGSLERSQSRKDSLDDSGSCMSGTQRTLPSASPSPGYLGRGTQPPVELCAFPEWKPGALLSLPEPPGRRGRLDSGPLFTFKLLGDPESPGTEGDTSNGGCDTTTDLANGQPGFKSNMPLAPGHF
T2 sequence (P23944 whole entry): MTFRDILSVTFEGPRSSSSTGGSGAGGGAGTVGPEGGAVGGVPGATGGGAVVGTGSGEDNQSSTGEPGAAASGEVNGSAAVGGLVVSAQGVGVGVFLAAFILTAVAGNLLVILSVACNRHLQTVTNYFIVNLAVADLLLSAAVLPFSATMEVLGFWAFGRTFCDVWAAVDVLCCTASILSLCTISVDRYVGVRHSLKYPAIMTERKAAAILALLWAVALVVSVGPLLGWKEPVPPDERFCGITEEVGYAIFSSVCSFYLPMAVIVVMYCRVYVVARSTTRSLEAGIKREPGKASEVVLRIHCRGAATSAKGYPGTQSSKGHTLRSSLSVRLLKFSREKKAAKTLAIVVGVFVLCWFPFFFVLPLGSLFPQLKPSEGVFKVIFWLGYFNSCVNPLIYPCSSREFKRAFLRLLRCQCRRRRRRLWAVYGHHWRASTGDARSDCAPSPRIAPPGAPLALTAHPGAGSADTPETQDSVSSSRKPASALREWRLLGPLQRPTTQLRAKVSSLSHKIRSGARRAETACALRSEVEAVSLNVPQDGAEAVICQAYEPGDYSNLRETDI
T2 sequence (P43140 whole entry): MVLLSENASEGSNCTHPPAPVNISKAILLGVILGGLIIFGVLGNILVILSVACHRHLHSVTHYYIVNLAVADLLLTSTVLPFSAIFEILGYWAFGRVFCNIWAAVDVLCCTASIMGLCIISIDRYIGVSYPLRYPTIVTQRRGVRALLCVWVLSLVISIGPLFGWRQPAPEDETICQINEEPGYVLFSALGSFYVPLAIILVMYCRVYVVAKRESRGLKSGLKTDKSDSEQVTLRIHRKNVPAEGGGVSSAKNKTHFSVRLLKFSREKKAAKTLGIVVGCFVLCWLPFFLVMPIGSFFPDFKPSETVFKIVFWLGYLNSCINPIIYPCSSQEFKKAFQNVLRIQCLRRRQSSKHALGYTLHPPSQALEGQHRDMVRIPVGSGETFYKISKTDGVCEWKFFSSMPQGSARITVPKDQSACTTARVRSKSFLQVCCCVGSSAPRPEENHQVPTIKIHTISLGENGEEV
Put plainly: The binding affinity (pKi) measured against Alpha-1 adrenergic receptor of rat cortex using [3H]prazosin as radioligand.

A further assay addresses D(1A) dopamine receptor (Homo sapiens, UniProt P21728). Put plainly: The binding affinity (pKi) measured against Dopamine receptor D1 using [3H]-SCH- 23390 as radioligand. An outline of the steps:
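Binding at cloned human dopamine D1 receptors expressed in LTK cells.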

For another assay, the target named is D(2) dopamine receptor (Homo sapiens, UniProt P14416). Put plainly: In vitro binding affinity was measured on Dopamine receptor D2.
Chain of D(2) dopamine receptor (P14416 whole entry): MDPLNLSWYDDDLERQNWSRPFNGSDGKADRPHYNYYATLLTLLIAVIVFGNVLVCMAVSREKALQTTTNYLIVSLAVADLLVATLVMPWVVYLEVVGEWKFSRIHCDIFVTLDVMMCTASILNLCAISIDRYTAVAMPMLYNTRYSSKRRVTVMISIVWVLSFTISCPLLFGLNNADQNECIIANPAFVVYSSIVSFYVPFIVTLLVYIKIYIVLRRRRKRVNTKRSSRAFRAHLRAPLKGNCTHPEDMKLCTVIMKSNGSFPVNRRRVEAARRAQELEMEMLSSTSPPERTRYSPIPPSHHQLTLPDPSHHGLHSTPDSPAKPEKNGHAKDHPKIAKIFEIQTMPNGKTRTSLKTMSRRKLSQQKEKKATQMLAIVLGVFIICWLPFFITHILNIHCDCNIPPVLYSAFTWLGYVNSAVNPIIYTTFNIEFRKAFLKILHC
Assay [6] has as its target GABA-A receptor; anion channel. As to the kind of experiment: Inhibition of [3H]muscimol binding to Gamma-aminobutyric acid A (GABA-A) receptor of rat cortex.
In another assay the target is Histamine H1 receptor (Cavia porcellus, UniProt P31389). As to the kind of experiment: The binding affinity (pKi) measured against histamine H1 receptor of guinea pig cerebellum using [3H]mepyramine as radioligand. The assay is classed as tissue-based.
Chain of Histamine H1 receptor (P31389 whole entry): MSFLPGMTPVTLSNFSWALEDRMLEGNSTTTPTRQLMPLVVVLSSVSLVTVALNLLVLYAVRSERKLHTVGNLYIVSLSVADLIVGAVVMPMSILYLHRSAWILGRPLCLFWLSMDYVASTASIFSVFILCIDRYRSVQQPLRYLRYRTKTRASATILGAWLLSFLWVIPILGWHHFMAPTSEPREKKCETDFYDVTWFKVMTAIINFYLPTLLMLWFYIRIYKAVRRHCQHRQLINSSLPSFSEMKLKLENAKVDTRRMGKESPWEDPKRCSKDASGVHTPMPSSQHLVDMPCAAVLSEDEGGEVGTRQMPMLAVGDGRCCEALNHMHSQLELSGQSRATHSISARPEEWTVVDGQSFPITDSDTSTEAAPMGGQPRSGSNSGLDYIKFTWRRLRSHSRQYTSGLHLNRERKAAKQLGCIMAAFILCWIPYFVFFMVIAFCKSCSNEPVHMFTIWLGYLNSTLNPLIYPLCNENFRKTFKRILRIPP
In assay [7] the target is 5-hydroxytryptamine receptor 2A (Homo sapiens, UniProt P28223). Put plainly: Antagonistic binding affinity measured against 5-hydroxytryptamine 2A receptor (human clone expressed in 293 cells) using [3H]ketanserin as radioligand. The assay is classed as cell-based, HEK293.
Chain of 5-hydroxytryptamine receptor 2A (P28223 whole entry): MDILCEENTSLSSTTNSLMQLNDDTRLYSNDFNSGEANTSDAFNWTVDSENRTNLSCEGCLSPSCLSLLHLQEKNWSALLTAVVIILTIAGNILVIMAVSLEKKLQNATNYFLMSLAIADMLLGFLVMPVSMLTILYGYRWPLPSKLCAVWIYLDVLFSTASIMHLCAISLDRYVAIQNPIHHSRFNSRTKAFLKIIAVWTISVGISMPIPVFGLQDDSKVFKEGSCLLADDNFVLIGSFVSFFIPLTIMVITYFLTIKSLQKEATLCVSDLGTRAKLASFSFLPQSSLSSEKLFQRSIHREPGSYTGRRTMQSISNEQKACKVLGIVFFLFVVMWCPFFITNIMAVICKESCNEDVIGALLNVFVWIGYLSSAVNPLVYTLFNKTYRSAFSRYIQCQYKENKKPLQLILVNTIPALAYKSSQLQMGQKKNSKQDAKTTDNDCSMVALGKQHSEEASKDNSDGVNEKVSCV
The target in assay [8] is T1, 5-hydroxytryptamine receptor 2C. Put plainly: Antagonistic binding affinity measured against 5-hydroxytryptamine 2C receptor (human clone expressed in 293 cells) using [3H]mesulergine as radioligand. The assay is classed as cell-based, HEK293.
Assay [9] can be described thus: as §1. The format is functional.

Results on 5 compounds are retold here after ChEMBL document CHEMBL1128263, “N-(1-methyl-5-indolyl)-N'-(3-methyl-5-isothiazolyl)urea: a novel, high-affinity 5-HT2B receptor antagonist” (J Med Chem, 1995).

Usually Ki stands for a measure of affinity in units of concentration, obtained from inhibition or displacement.

Chain of 5-hydroxytryptamine receptor 2B (P30994 whole entry): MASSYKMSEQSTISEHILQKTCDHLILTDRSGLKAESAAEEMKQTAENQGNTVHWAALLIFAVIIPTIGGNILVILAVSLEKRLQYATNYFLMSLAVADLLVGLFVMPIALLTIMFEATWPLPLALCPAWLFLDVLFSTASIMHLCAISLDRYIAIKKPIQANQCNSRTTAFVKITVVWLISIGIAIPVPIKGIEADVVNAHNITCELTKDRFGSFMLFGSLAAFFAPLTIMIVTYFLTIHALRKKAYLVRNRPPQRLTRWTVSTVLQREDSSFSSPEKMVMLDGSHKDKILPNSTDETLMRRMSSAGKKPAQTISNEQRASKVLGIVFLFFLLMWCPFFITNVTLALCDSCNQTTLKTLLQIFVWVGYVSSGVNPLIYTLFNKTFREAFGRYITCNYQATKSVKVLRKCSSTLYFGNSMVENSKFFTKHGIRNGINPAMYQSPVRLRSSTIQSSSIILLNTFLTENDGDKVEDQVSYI
Chain of D(1A) dopamine receptor (P21728 whole entry): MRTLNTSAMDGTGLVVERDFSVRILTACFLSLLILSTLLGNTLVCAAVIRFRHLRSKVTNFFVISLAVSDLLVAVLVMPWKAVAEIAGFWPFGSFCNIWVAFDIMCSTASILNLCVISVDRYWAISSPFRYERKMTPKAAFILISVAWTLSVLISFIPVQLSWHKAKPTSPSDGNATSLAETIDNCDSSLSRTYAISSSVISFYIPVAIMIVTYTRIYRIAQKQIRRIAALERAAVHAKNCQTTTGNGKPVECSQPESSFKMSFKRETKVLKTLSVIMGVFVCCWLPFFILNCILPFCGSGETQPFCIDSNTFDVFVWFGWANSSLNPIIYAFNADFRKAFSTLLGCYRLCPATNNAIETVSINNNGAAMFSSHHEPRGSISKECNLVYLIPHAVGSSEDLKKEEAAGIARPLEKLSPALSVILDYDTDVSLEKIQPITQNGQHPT

As for `Cc1cc(NC(=O)Nc2ccc3c(ccn3C)c2)on1`, in assay [1], the Kb was 69.2 nM. For the same compound, the Ki in assay [2] was 347 nM; in [3], > 6310 nM.

For the compound `Cc1cc(NC(=O)Nc2ccc3c(ccn3C)c2)sn1`, the Ki is > 100000 nM in assay [4], > 10000 nM on D(1A) dopamine receptor, > 31600 nM at D(2) dopamine receptor and > 10000 nM at Histamine H1 receptor. The Kb in assay [1] was 11.2 nM. In addition, the Log Ki in assay [5] is > -5.5; in assay [6], > -5.

On to `Cn1ccc2cc(NC(=O)Nc3cccnc3)ccc21`, for which the Kb in assay [1] was 38.9 nM. In addition, the Ki in [2] was 110 nM.

As to `Cc1cc(NC(=O)Nc2ccc3sccc3c2)on1`, the Kb in assay [1] was 46.8 nM. For the same compound, the Ki is 89.1 nM in assay [2] and > 6310 nM in assay [3].

As to `Cc1cc(NC(=O)Nc2ccc3sccc3c2)sn1`, the values for the Ki in [7] and in [8] were 6310 nM and 417 nM, respectively. In [1], the Kb is 15.1 nM. Besides, in [9], the Selectivity was determined as 27.
